Like-named read-outs stand apart in the source and are kept apart here.
Legend:
Recombinant FTase = Recombinant FTase (Rattus norvegicus, UniProt Q02293+Q04631); experiment: FTase enzyme assay; format: biochemical; conditions: for FTase inhibitory activity: concentrations as high as 100 μM, data not shown
Recombinant GGTase I = Recombinant GGTase I (Rattus norvegicus, UniProt P53610+Q04631); experiment: GGTase I enzyme assay; format: biochemical
Outline: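 Recombinant GGTase I activity measured by a modified Temple et al. method, with dansyl-peptide substrates (dansyl-GCVLS and dansyl-GCVLL listed for the FTase/GGTase I assays); fluorescence change followed over time on a microplate reader. Test compound run in duplicate at multiple concentrations, three independent experiments; IC50 obtained from concentration-response curves.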

RPMI-8226 myeloma cells [1] = experiment: H-Ras immunoblot; format: cell-based; conditions: RPMI-8226 cells, 48 h
RPMI-8226 myeloma cells [2] = experiment: Cellular assays: Rap1a immunoblot and intracellular lambda light chain ELISA; format: cell-based
[3] = concentrations as high as 100 μM, data not shown

Sequence of Recombinant GGTase I (P53610 whole entry, one chain of several): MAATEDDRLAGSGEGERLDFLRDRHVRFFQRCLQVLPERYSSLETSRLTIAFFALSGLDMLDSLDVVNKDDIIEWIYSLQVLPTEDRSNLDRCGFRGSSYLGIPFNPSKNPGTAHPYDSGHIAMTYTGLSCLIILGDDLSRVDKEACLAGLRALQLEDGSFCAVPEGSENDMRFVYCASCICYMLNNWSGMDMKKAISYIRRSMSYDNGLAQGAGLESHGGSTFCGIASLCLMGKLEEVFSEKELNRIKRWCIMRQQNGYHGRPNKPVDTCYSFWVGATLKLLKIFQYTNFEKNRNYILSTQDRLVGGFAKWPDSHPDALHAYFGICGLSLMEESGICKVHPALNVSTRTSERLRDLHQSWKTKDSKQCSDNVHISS
Sequence of Recombinant FTase (Q02293 whole entry, one chain of several): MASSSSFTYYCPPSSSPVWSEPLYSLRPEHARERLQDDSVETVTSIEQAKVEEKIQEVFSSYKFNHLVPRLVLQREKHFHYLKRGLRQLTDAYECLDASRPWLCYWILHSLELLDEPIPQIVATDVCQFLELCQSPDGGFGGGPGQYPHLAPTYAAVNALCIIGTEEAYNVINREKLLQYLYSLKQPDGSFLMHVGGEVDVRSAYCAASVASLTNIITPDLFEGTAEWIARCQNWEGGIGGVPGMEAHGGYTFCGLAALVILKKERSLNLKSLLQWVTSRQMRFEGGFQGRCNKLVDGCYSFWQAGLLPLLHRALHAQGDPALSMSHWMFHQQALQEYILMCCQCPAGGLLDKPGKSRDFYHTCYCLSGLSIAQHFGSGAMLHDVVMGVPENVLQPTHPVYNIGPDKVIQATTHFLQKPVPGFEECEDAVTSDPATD

Row | Structure (SMILES) | GGTase I inhibitory activity (Recombinant GGTase I; [3]) | FTase inhibitory activity (Recombinant FTase) | Effect on H-Ras farnesylation (prenylation) (RPMI-8226 myeloma cells [1]) | other results
1 | CC(C)=CCC/C(C)=C\C(=O)NCCC(P(=O)(O)O)P(=O)(O)O [Compound 2c] |  |  |  | inhibition at 100 µM (Recombinant FTase; read-out: FTase inhibitory activity): < 30%
2 | CC(C)=CCC/C(C)=C/CCC(=O)NCCC(P(=O)([O-])[O-])P(=O)([O-])[O-].[Na+].[Na+].[Na+].[Na+] [Compound 2h, Disodium (1-[bis(sodiooxy)phosphoryl]-3-[(4E)-5,9-dimethyldeca-4,8-dienamido]propyl)phosphonate] | no inhibitory activity was observed | no inhibitory activity was observed | None of these compounds (2g, 2h, 2i, 2e, 2d) disrupted H-Ras farnesylation | 
3 | CC(C)=CCCC(=O)NCCC(P(=O)([O-])[O-])P(=O)([O-])[O-].[Na+].[Na+].[Na+].[Na+] [Compound 2j, Disodium (1-[bis(sodiooxy)phosphoryl]-3-(5-methylhex-4-enamido)propyl)phosphonate] |  |  | lack of effect | 
4 | CC(C)=CCC[C@@H](C)CC(=O)NCCC(P(=O)([O-])[O-])P(=O)([O-])[O-].[Na+].[Na+].[Na+].[Na+] [Compound 2e, Disodium (1-[bis(sodiooxy)phosphoryl]-3-[(3R)-3,7-dimethyloct-6-enamido]propyl)phosphonate] | no inhibitory activity was observed | no inhibitory activity was observed | None of these compounds (2g, 2h, 2i, 2e, 2d) disrupted H-Ras farnesylation | Fold more potent than S-isomer 2d (RPMI-8226 myeloma cells [2]; cellular assays): 10 fold
5 | CC(C)=CCC[C@H](C)CC(=O)NCCC(P(=O)([O-])[O-])P(=O)([O-])[O-].[Na+].[Na+].[Na+].[Na+] [Compound 2d, Disodium (1-[bis(sodiooxy)phosphoryl]-3-[(3S)-3,7-dimethyloct-6-enamido]propyl)phosphonate] | no inhibitory activity was observed | no inhibitory activity was observed | None of these compounds (2g, 2h, 2i, 2e, 2d) disrupted H-Ras farnesylation | 
6 | CC(C)=CCC/C(C)=C\CCC(=O)NCCC(P(=O)([O-])[O-])P(=O)([O-])[O-].[Na+].[Na+].[Na+].[Na+] [Compound 2i, Disodium (1-[bis(sodiooxy)phosphoryl]-3-[(4Z)-5,9-dimethyldeca-4,8-dienamido]propyl)phosphonate] | no inhibitory activity was observed | no inhibitory activity was observed | None of these compounds (2g, 2h, 2i, 2e, 2d) disrupted H-Ras farnesylation | Times less potent than triazole 1 (RPMI-8226 myeloma cells [2]; by LEC): approximately 17 times
7 | CC(C)=CCC/C(C)=C\CC(=O)NCCC(P(=O)([O-])[O-])P(=O)([O-])[O-].[Na+].[Na+].[Na+].[Na+] [Compound 2g, Disodium (1-[bis(sodiooxy)phosphoryl]-3-[(3Z)-4,8-dimethylnona-3,7-dienamido]propyl)phosphonate] | no inhibitory activity was observed | no inhibitory activity was observed | None of these compounds (2g, 2h, 2i, 2e, 2d) disrupted H-Ras farnesylation | Fold increase in GGDPS inhibitor activity with respect to 2c (RPMI-8226 myeloma cells [2]; Figure 3B, Rap1a immunoblot): 10 fold
8 | CC(C)=CCC/C(C)=C/C(=O)NCCC(P(=O)([O-])[O-])P(=O)([O-])[O-].[Na+].[Na+].[Na+].[Na+] [Compound 2b, Disodium (1-[bis(sodiooxy)phosphoryl]-3-[(2E)-3,7-dimethylocta-2,6-dienamido]propyl)phosphonate] |  |  | disrupted H-Ras farnesylation | GGTase I inhibitory activity (Recombinant GGTase I): no inhibitory activity
